Test system: not listed separately
Test: Plasma half-life was measured in monkey
Format: ADME
Conditions: cercopithecidae
Procedure, shortened: (§1)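 Pharmacokinetics in rat, dog and monkey. Dosing was iv 1 mpk and po 2 mpk.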

SMILES	half-life [h]
CCc1nnc2n1CCN(C(=O)C[C@H](N)Cc1ccc(F)c(F)c1)C2.Cl	1.3
Cl.N[C@@H](CC(=O)N1CCn2c(nnc2C(F)(F)F)C1)Cc1cc(F)c(F)cc1F	3.7

Test system: not listed separately
Test: Oral bioavailability in rat
Format: ADME, organism-based
Conditions: in vivo
Procedure, shortened: as §1

SMILES	bioavailability [%]
Cl.N[C@@H](CC(=O)N1CCn2c(nnc2C(F)(F)F)C1)Cc1cc(F)ccc1F	51
CCc1nnc2n1CCN(C(=O)C[C@H](N)Cc1ccc(F)c(F)c1)C2.Cl	2
Cl.N[C@@H](CC(=O)N1CCn2cnnc2C1)Cc1cc(F)c(F)cc1F	3
Cl.N[C@@H](CC(=O)N1CCn2c(nnc2C(F)(F)F)C1)Cc1ccc(F)c(F)c1	44
Cl.N[C@@H](CC(=O)N1CCn2c(nnc2C(F)(F)C(F)(F)F)C1)Cc1cc(F)c(F)cc1F	61
Cl.N[C@@H](CC(=O)N1CCn2c(nnc2C(F)(F)C(F)(F)F)C1)Cc1cc(F)ccc1F	1

Test system: not listed separately
Test: Oral bioavailability in dog
Format: ADME, organism-based, Canis lupus familiaris
Conditions: in vivo
Procedure, shortened: as §1

SMILES	bioavailability [%]
CCc1nnc2n1CCN(C(=O)C[C@H](N)Cc1ccc(F)c(F)c1)C2.Cl	33
Cl.N[C@@H](CC(=O)N1CCn2c(nnc2C(F)(F)F)C1)Cc1cc(F)c(F)cc1F	100

Test system: not listed separately
Test: Oral bioavailability in monkey
Format: ADME, organism-based
Conditions: cercopithecidae, in vivo
Procedure, shortened: as §1

SMILES	bioavailability [%]
CCc1nnc2n1CCN(C(=O)C[C@H](N)Cc1ccc(F)c(F)c1)C2.Cl	1
Cl.N[C@@H](CC(=O)N1CCn2c(nnc2C(F)(F)F)C1)Cc1cc(F)c(F)cc1F	68

Test system: not listed separately
Test: Maximum concentration in plasma of monkey upon peroral dose of 2 mpk
Format: ADME, organism-based
Set-up: dose 2 mpk, route oral
Conditions: cercopithecidae, po, 2 mg/kg
Procedure, shortened: as §1

SMILES	Cmax [nM]
CCc1nnc2n1CCN(C(=O)C[C@H](N)Cc1ccc(F)c(F)c1)C2.Cl	12

Target: Dipeptidyl peptidase 9 (Homo sapiens, UniProt Q86TI2)
Test: In vitro inhibitory concentration was measured against dipeptidylpeptidase 9
Conditions: not given

Dipeptidyl peptidase 9, sequence (Q86TI2 whole entry): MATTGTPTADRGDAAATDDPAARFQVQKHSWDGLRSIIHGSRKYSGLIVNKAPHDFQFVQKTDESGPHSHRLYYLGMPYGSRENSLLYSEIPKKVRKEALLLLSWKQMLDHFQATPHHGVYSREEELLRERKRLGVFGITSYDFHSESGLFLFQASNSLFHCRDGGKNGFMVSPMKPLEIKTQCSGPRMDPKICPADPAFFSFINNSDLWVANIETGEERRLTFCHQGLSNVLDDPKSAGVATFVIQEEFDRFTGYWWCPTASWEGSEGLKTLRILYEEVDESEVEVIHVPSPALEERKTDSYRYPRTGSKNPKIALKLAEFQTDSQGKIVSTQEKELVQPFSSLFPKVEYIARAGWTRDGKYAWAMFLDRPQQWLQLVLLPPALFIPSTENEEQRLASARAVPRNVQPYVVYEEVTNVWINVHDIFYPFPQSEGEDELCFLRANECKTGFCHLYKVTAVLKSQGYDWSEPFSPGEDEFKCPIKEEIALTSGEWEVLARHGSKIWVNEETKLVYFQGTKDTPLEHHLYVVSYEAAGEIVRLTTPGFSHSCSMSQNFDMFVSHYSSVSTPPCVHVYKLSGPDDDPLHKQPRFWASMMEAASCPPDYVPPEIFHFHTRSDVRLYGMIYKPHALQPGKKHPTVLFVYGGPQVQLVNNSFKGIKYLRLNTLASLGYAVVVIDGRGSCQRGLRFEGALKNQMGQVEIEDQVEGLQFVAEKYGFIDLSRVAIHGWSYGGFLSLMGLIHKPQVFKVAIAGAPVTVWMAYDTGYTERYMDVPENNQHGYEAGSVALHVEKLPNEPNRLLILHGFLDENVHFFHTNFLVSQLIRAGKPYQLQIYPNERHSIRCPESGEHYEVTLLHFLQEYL

SMILES	IC50 [µM]
Cl.N[C@@H](CC(=O)N1CCn2c(nnc2C(F)(F)F)C1)Cc1cc(F)ccc1F	> 100
N[C@@H](CC(=O)N1CCn2cnnc2C1)Cc1ccc(F)c(F)c1	> 100
CCc1nnc2n1CCN(C(=O)C[C@H](N)Cc1ccc(F)c(F)c1)C2.Cl	> 100
Cl.N[C@@H](CC(=O)N1CCn2cnnc2C1)Cc1cc(F)c(F)cc1F	> 100
Cl.N[C@@H](CC(=O)N1CCn2c(nnc2C(F)(F)F)C1)Cc1ccc(F)c(F)c1	> 100
Cl.N[C@@H](CC(=O)N1CCn2c(nnc2C(F)(F)C(F)(F)F)C1)Cc1cc(F)c(F)cc1F	> 100
Cl.N[C@@H](CC(=O)N1CCn2c(nnc2C(F)(F)C(F)(F)F)C1)Cc1cc(F)ccc1F	> 100

Test system: not listed separately
Test: Maximum concentration was measured in plasma of dog upon peroral dose of 2 mpk
Format: ADME, organism-based, Canis lupus familiaris
Set-up: dose 2 mpk, route oral
Conditions: po, 2 mg/kg
Procedure, shortened: as §1

SMILES	Cmax [nM]
Cl.N[C@@H](CC(=O)N1CCn2c(nnc2C(F)(F)F)C1)Cc1cc(F)c(F)cc1F	2200

Target: Dipeptidyl peptidase 4 (Homo sapiens, UniProt P27487)
Conditions: not given

Dipeptidyl peptidase 4, sequence (P27487 whole entry): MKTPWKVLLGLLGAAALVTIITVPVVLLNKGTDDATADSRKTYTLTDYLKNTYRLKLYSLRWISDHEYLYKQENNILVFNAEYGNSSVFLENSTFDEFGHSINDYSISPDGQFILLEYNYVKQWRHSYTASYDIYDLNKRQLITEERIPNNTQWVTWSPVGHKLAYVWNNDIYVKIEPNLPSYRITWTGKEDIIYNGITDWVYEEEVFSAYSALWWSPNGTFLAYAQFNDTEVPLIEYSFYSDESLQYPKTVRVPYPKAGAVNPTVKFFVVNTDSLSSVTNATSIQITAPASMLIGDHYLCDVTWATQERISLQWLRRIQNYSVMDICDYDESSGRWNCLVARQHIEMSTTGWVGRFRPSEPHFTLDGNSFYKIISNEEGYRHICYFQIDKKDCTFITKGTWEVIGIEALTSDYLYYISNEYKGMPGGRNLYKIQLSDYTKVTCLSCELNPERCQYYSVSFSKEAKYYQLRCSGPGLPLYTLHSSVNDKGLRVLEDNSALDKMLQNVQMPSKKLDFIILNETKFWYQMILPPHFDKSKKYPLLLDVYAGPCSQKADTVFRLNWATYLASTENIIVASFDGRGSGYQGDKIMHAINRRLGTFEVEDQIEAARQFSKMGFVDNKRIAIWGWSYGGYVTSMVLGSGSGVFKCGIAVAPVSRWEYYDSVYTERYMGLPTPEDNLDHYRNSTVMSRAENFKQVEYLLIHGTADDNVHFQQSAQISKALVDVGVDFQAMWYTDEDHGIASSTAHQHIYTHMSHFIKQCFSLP

SMILES	IC50 [µM]
N[C@@H](CC(=O)N1CCNCC1)Cc1ccc(F)c(F)c1	3.1
N[C@@H](CC(=O)N1CCn2cnnc2C1)Cc1ccc(F)c(F)c1	0.455
CCc1nnc2n1CCN(C(=O)C[C@H](N)Cc1ccc(F)c(F)c1)C2.Cl	0.231
Cl.N[C@@H](CC(=O)N1CCn2cnnc2C1)Cc1cc(F)c(F)cc1F	0.068
Cl.N[C@@H](CC(=O)N1CCn2c(nnc2C(F)(F)C(F)(F)F)C1)Cc1cc(F)c(F)cc1F	0.071
Cl.N[C@@H](CC(=O)N1CCn2c(nnc2C(F)(F)C(F)(F)F)C1)Cc1cc(F)ccc1F	0.103

Test system: not listed separately
Test: Plasma clearance was measured in monkey
Format: ADME, organism-based
Conditions: cercopithecidae, read-out: Clp
Procedure, shortened: as §1

SMILES	clearance [mL/min/kg]
CCc1nnc2n1CCN(C(=O)C[C@H](N)Cc1ccc(F)c(F)c1)C2.Cl	26
Cl.N[C@@H](CC(=O)N1CCn2c(nnc2C(F)(F)F)C1)Cc1cc(F)c(F)cc1F	28

Test system: not listed separately
Test: Maximum concentration was measured in plasma of rat upon peroral dose of 2 mpk
Format: ADME, organism-based
Set-up: dose 2 mpk, route oral
Conditions: po, 2 mg/kg
Procedure, shortened: as §1

SMILES	Cmax [nM]
Cl.N[C@@H](CC(=O)N1CCn2c(nnc2C(F)(F)F)C1)Cc1cc(F)ccc1F	190
Cl.N[C@@H](CC(=O)N1CCn2c(nnc2C(F)(F)F)C1)Cc1cc(F)c(F)cc1F	330
Cl.N[C@@H](CC(=O)N1CCn2cnnc2C1)Cc1cc(F)c(F)cc1F	30
Cl.N[C@@H](CC(=O)N1CCn2c(nnc2C(F)(F)F)C1)Cc1ccc(F)c(F)c1	140
Cl.N[C@@H](CC(=O)N1CCn2c(nnc2C(F)(F)C(F)(F)F)C1)Cc1cc(F)c(F)cc1F	160
Cl.N[C@@H](CC(=O)N1CCn2c(nnc2C(F)(F)C(F)(F)F)C1)Cc1cc(F)ccc1F	2

Test system: not listed separately
Test: Plasma half-life was measured in rat
Format: ADME, organism-based
Conditions: not given
Procedure, shortened: as §1

SMILES	half-life [h]
CCc1nnc2n1CCN(C(=O)C[C@H](N)Cc1ccc(F)c(F)c1)C2.Cl	2.7
Cl.N[C@@H](CC(=O)N1CCn2c(nnc2C(F)(F)F)C1)Cc1cc(F)c(F)cc1F	1.7
Cl.N[C@@H](CC(=O)N1CCn2cnnc2C1)Cc1cc(F)c(F)cc1F	1
Cl.N[C@@H](CC(=O)N1CCn2c(nnc2C(F)(F)F)C1)Cc1ccc(F)c(F)c1	1.8
Cl.N[C@@H](CC(=O)N1CCn2c(nnc2C(F)(F)C(F)(F)F)C1)Cc1cc(F)c(F)cc1F	2.3
Cl.N[C@@H](CC(=O)N1CCn2c(nnc2C(F)(F)C(F)(F)F)C1)Cc1cc(F)ccc1F	1.5

Target: Dipeptidyl peptidase 2 (Homo sapiens, UniProt Q9UHL4)
Test: In vitro inhibitory concentration was measured against quiescent cell proline dipeptidase
Conditions: not given

SMILES	IC50 [µM]
Cl.N[C@@H](CC(=O)N1CCn2c(nnc2C(F)(F)F)C1)Cc1cc(F)ccc1F	> 100
N[C@@H](CC(=O)N1CCn2cnnc2C1)Cc1ccc(F)c(F)c1	> 10
CCc1nnc2n1CCN(C(=O)C[C@H](N)Cc1ccc(F)c(F)c1)C2.Cl	64
Cl.N[C@@H](CC(=O)N1CCn2cnnc2C1)Cc1cc(F)c(F)cc1F	> 10
Cl.N[C@@H](CC(=O)N1CCn2c(nnc2C(F)(F)F)C1)Cc1ccc(F)c(F)c1	98
Cl.N[C@@H](CC(=O)N1CCn2c(nnc2C(F)(F)C(F)(F)F)C1)Cc1cc(F)c(F)cc1F	78
Cl.N[C@@H](CC(=O)N1CCn2c(nnc2C(F)(F)C(F)(F)F)C1)Cc1cc(F)ccc1F	> 100

Test system: not listed separately
Test: Plasma half-life was measured in plasma of rat
Format: ADME, cell-free
Conditions: not given
Procedure, shortened: as §1

SMILES	half-life [h]
Cl.N[C@@H](CC(=O)N1CCn2c(nnc2C(F)(F)F)C1)Cc1cc(F)ccc1F	1.6

Test system: not listed separately
Test: Plasma clearance was measured in dog
Format: ADME, organism-based, Canis lupus familiaris
Conditions: read-out: Clp
Procedure, shortened: as §1

SMILES	clearance [mL/min/kg]
CCc1nnc2n1CCN(C(=O)C[C@H](N)Cc1ccc(F)c(F)c1)C2.Cl	13
Cl.N[C@@H](CC(=O)N1CCn2c(nnc2C(F)(F)F)C1)Cc1cc(F)c(F)cc1F	6

Test system: not listed separately
Test: Plasma clearance was measured in rat
Format: ADME, organism-based
Conditions: read-out: Clp
Procedure, shortened: as §1

SMILES	clearance [mL/min/kg]
Cl.N[C@@H](CC(=O)N1CCn2c(nnc2C(F)(F)F)C1)Cc1cc(F)ccc1F	43
CCc1nnc2n1CCN(C(=O)C[C@H](N)Cc1ccc(F)c(F)c1)C2.Cl	45
Cl.N[C@@H](CC(=O)N1CCn2cnnc2C1)Cc1cc(F)c(F)cc1F	40
Cl.N[C@@H](CC(=O)N1CCn2c(nnc2C(F)(F)F)C1)Cc1ccc(F)c(F)c1	51
Cl.N[C@@H](CC(=O)N1CCn2c(nnc2C(F)(F)C(F)(F)F)C1)Cc1cc(F)c(F)cc1F	58
Cl.N[C@@H](CC(=O)N1CCn2c(nnc2C(F)(F)C(F)(F)F)C1)Cc1cc(F)ccc1F	109

Test system: not listed separately
Test: Maximum concentration was measured in plasma of monkey upon peroral dose of 2 mpk
Format: ADME, organism-based
Set-up: dose 2 mpk, route oral
Conditions: cercopithecidae, po, 2 mg/kg
Procedure, shortened: as §1

SMILES	Cmax [nM]
Cl.N[C@@H](CC(=O)N1CCn2c(nnc2C(F)(F)F)C1)Cc1cc(F)c(F)cc1F	330

Test system: not listed separately
Test: Maximum concentration in plasma of rat upon peroral dose of 2 mpk
Format: ADME, organism-based
Set-up: dose 2 mpk, route oral
Conditions: po, 2 mg/kg
Procedure, shortened: as §1

SMILES	Cmax [nM]
CCc1nnc2n1CCN(C(=O)C[C@H](N)Cc1ccc(F)c(F)c1)C2.Cl	10

Test system: not listed separately
Test: Plasma half-life was measured in dog
Format: ADME, cell-free, Canis lupus familiaris
Conditions: not given
Procedure, shortened: as §1

SMILES	half-life [h]
CCc1nnc2n1CCN(C(=O)C[C@H](N)Cc1ccc(F)c(F)c1)C2.Cl	2.3
Cl.N[C@@H](CC(=O)N1CCn2c(nnc2C(F)(F)F)C1)Cc1cc(F)c(F)cc1F	4.9

Test system: not listed separately
Test: Maximum concentration in plasma of dog upon peroral dose of 2 mpk
Format: ADME, organism-based, Canis lupus familiaris
Set-up: dose 2 mpk, route oral
Conditions: po, 2 mg/kg
Procedure, shortened: as §1

SMILES	Cmax [nM]
CCc1nnc2n1CCN(C(=O)C[C@H](N)Cc1ccc(F)c(F)c1)C2.Cl	730

— ChEMBL document CHEMBL1141929, “(2R)-4-oxo-4-[3-(trifluoromethyl)-5,6-dihydro[1,2,4]triazolo[4,3-a]pyrazin-7(8H)-yl]-1-(2,4,5-trifluorophenyl)butan-2-amine: a potent, orally active dipeptidyl peptidase IV inhibitor for the treatment of type 2 diabetes” (J Med Chem, 2005)
